Test results taken from ChEMBL document CHEMBL2321812 (J Med Chem, 2013).
Active and inactive are the calls of the source. The calls are words filed in the database; no cut-off is given here.

Assays:
[1] = Half life in male ICR mouse at 5 mg/kg, ip; type: ADME, organism-based; set-up: dose 5 mg/kg, route intraperitoneal; conditions: in vivo
In short: (§1)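 Male and female ICR mice (18.2-26.0 g) got 5 mg/kg i.p. in 5% DMSO/50% PEG400/45% saline. Terminal cardiac blood was drawn after CO2 euthanasia at 5, 15, 30 min and 1, 2, 4, 8, 24 h.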

[2] = Cmax in male ICR mouse at 1 mg/kg, iv; type: ADME, organism-based; set-up: dose 1 mg/kg, route intravenous; conditions: in vivo
In short: (§2)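 Single 1 mg/kg i.v. injection to male and female ICR mice (18.2-26.0 g) in 5% DMSO/50% PEG400/45% saline. Blood was taken by cardiac puncture after CO2 euthanasia at 5, 15, 30 min and 1, 2, 4, 8, 24 h post dose.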

[3] = Bioavailability in female ICR mouse measured from AUC (0 to infinity) at 5 mg/kg, ip; type: ADME, organism-based; conditions: in vivo
In short: (§3)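 Intraperitoneal dosing was 5 mg/kg, referenced to 1 mg/kg i.v., both in 5% DMSO/50% PEG400/45% saline, in male and female ICR mice. Plasma was sampled from 5 min to 24 h and measured by HPLC-MS/MS.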

Mus musculus [4] = assay: Bioavailability in female ICR mouse measured from AUC (0 to t) at 5 mg/kg, ip; type: ADME, organism-based; conditions: in vivo; in short: as §3
[5] = molecular target: Poly [ADP-ribose] polymerase 1 (Homo sapiens) (UniProt P09874); assay: Inhibition of PARP1 (unknown origin) up to 20 uM by NAD+-dependent autopoly(ADP ribosyl)lation assay
In short: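 PARP1 was tested with a chemiluminescent poly(ADP-ribosyl)ation assay kit over a range of concentrations. Each point was run in duplicate and the experiment was done twice. Luminescence was read and IC50 was fitted to a Langmuir binding isotherm.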

[6] = Apparent volume of distribution in male ICR mouse at 1 mg/kg, iv; type: ADME, organism-based; set-up: dose 1 mg/kg, route intravenous; conditions: in vivo, read-out: Vz; in short: as §2
[7] = AUC (0 to t) in male ICR mouse at 1 mg/kg, iv; type: ADME, organism-based; set-up: dose 1 mg/kg, route intravenous; conditions: plasma; in short: as §2
[8] = Mean residence time (0 to infinity) in male ICR mouse at 5 mg/kg, ip; type: ADME, organism-based; set-up: dose 5 mg/kg, route intraperitoneal; conditions: in vivo; in short: as §1
[9] = AUC (0 to t) in male ICR mouse at 5 mg/kg, ip; type: ADME, organism-based; set-up: dose 5 mg/kg, route intraperitoneal; conditions: plasma; in short: as §1
[10] = Bioavailability in male ICR mouse measured from AUC (0 to infinity) at 5 mg/kg, ip; type: ADME, organism-based; conditions: in vivo; in short: as §3
[11] = Mean residence time (0 to infinity) in male ICR mouse at 5 mg/kg, po; type: ADME, organism-based; set-up: dose 5 mg/kg, route oral; conditions: in vivo
In short: (§4)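 Oral gavage at 5 mg/kg in 10% NMP/60% PEG400/30% saline to overnight-fasted (10-15 h) male and female ICR mice (18.2-26.0 g). Blood was taken by cardiac puncture after CO2 euthanasia at 5, 15, 30 min and 1, 2, 4, 8, 24 h.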

[12] = AUC (0 to infinity) in male ICR mouse at 5 mg/kg, ip; type: ADME, organism-based; set-up: time infinity, dose 5 mg/kg, route intraperitoneal; conditions: plasma; in short: as §1
[13] = AUC (0 to infinity) in female ICR mouse at 1 mg/kg, iv; type: ADME, organism-based; set-up: time infinity, dose 1 mg/kg, route intravenous; conditions: plasma; in short: as §2
[14] = Mean residence time (0 to infinity) in female ICR mouse at 5 mg/kg, po; type: ADME, organism-based; set-up: dose 5 mg/kg, route oral; conditions: in vivo; in short: as §4
[15] = Tmax in female ICR mouse at 1 mg/kg, iv; type: ADME, organism-based; set-up: dose 1 mg/kg, route intravenous; conditions: in vivo; in short: as §2
[16] = Half life in female ICR mouse at 1 mg/kg, iv; type: ADME, organism-based; set-up: dose 1 mg/kg, route intravenous; conditions: in vivo; in short: as §2
[17] = AUC (0 to infinity) in male ICR mouse at 5 mg/kg, po; type: ADME, organism-based; set-up: time infinity, dose 5 mg/kg, route oral; conditions: plasma; in short: as §4
[18] = Half life in male ICR mouse at 5 mg/kg, po; type: ADME, organism-based; set-up: dose 5 mg/kg, route oral; conditions: in vivo; in short: as §4
[19] = Oral bioavailability in female ICR mouse measured from AUC (0 to infinity) at 5 mg/kg; type: ADME, organism-based; conditions: in vivo
In short: (§5)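 Oral 5 mg/kg (10% NMP/60% PEG400/30% saline, after 10-15 h fast) was compared with 1 mg/kg i.v. (5% DMSO/50% PEG400/45% saline) in male and female ICR mice. Plasma from 5 min to 24 h was measured by HPLC-MS/MS.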

[20] = Cmax in male ICR mouse at 5 mg/kg, ip; type: ADME, organism-based; set-up: dose 5 mg/kg, route intraperitoneal; conditions: in vivo; in short: as §1
[21] = AUC (0 to infinity) in male ICR mouse at 1 mg/kg, iv; type: ADME, organism-based; set-up: time infinity, dose 1 mg/kg, route intravenous; conditions: plasma; in short: as §2
[22] = Mean residence time (0 to infinity) in male ICR mouse at 1 mg/kg, iv; type: ADME, organism-based; set-up: dose 1 mg/kg, route intravenous; conditions: in vivo; in short: as §2
[23] = AUC (0 to t) in female ICR mouse at 5 mg/kg, ip; type: ADME, organism-based; set-up: dose 5 mg/kg, route intraperitoneal; conditions: plasma; in short: as §1
[24] = AUC (0 to infinity) in female ICR mouse at 5 mg/kg, ip; type: ADME, organism-based; set-up: time infinity, dose 5 mg/kg, route intraperitoneal; conditions: plasma; in short: as §1
[25] = Cmax in female ICR mouse at 1 mg/kg, iv; type: ADME, organism-based; set-up: dose 1 mg/kg, route intravenous; conditions: in vivo; in short: as §2
[26] = Cmax in male ICR mouse at 5 mg/kg, po; type: ADME, organism-based; set-up: dose 5 mg/kg, route oral; conditions: in vivo; in short: as §4
[27] = Tmax in female ICR mouse at 5 mg/kg, ip; type: ADME, organism-based; set-up: dose 5 mg/kg, route intraperitoneal; conditions: in vivo; in short: as §1
[28] = Oral bioavailability in male ICR mouse measured from AUC (0 to t) at 5 mg/kg; type: ADME, organism-based; conditions: in vivo; in short: as §5
Cytochrome P450 3A4 = Cytochrome P450 3A4 (Homo sapiens, UniProt P08684); assay: Inhibition of CYP3A4 (unknown origin)
[29] = Cmax in female ICR mouse at 5 mg/kg, ip; type: ADME, organism-based; set-up: dose 5 mg/kg, route intraperitoneal; conditions: in vivo; in short: as §1
[30] = Clearance in male ICR mouse at 1 mg/kg, iv; type: ADME, organism-based; set-up: dose 1 mg/kg, route intravenous; conditions: in vivo; in short: as §2
[31] = Half life in female ICR mouse at 5 mg/kg, po; type: ADME, organism-based; set-up: dose 5 mg/kg, route oral; conditions: in vivo; in short: as §4
[32] = Tmax in male ICR mouse at 5 mg/kg, po; type: ADME, organism-based; set-up: dose 5 mg/kg, route oral; conditions: in vivo
In short: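 Male and female ICR mice (18.2-26.0 g), fasted overnight (10-15 h) before oral dosing; single gavage at 5 mg/kg in 10% NMP, 60% PEG400, 30% saline. Blood taken by cardiac puncture after CO2 euthanasia at 5, 15, 30 min and 1, 2, 4, 8, 24 h. Heparinised plasma assayed by HPLC-MS/MS. Tmax is the time to reach Cmax.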

[33] = Clearance in female ICR mouse at 1 mg/kg, iv; type: ADME, organism-based; set-up: dose 1 mg/kg, route intravenous; conditions: in vivo; in short: as §2
[34] = Half life in female ICR mouse at 5 mg/kg, ip; type: ADME, organism-based; set-up: dose 5 mg/kg, route intraperitoneal; conditions: in vivo; in short: as §1
[35] = Cmax in female ICR mouse at 5 mg/kg, po; type: ADME, organism-based; set-up: dose 5 mg/kg, route oral; conditions: in vivo; in short: as §4
[36] = Oral bioavailability in female ICR mouse measured from AUC (0 to t) at 5 mg/kg; type: ADME, organism-based; conditions: in vivo; in short: as §5
[37] = Tmax in male ICR mouse at 1 mg/kg, iv; type: ADME, organism-based; set-up: dose 1 mg/kg, route intravenous; conditions: in vivo; in short: as §2
[38] = Apparent volume of distribution in female ICR mouse at 1 mg/kg, iv; type: ADME, organism-based; set-up: dose 1 mg/kg, route intravenous; conditions: in vivo, read-out: Vz; in short: as §2
[39] = AUC (0 to t) in female ICR mouse at 5 mg/kg, po; type: ADME, organism-based; set-up: dose 5 mg/kg, route oral; conditions: plasma; in short: as §4
[40] = Oral bioavailability in male ICR mouse measured from AUC (0 to infinity) at 5 mg/kg; type: ADME, organism-based; conditions: in vivo; in short: as §5
[41] = Tmax in male ICR mouse at 5 mg/kg, ip; type: ADME, organism-based; set-up: dose 5 mg/kg, route intraperitoneal; conditions: in vivo; in short: as §1
[42] = Mean residence time (0 to infinity) in female ICR mouse at 5 mg/kg, ip; type: ADME, organism-based; set-up: dose 5 mg/kg, route intraperitoneal; conditions: in vivo; in short: as §1
[43] = AUC (0 to infinity) in female ICR mouse at 5 mg/kg, po; type: ADME, organism-based; set-up: time infinity, dose 5 mg/kg, route oral; conditions: plasma; in short: as §4
Mus musculus [44] = assay: Bioavailability in male ICR mouse measured from AUC (0 to t) at 5 mg/kg, ip; type: ADME, organism-based; conditions: in vivo; in short: as §3
[45] = AUC (0 to t) in female ICR mouse at 1 mg/kg, iv; type: ADME, organism-based; set-up: dose 1 mg/kg, route intravenous; conditions: plasma; in short: as §2
[46] = Tmax in female ICR mouse at 5 mg/kg, po; type: ADME, organism-based; set-up: dose 5 mg/kg, route oral; conditions: in vivo; in short: as §4
[47] = AUC (0 to t) in male ICR mouse at 5 mg/kg, po; type: ADME, organism-based; set-up: dose 5 mg/kg, route oral; conditions: plasma; in short: as §4
[48] = Mean residence time (0 to infinity) in female ICR mouse at 1 mg/kg, iv; type: ADME, organism-based; set-up: dose 1 mg/kg, route intravenous; conditions: in vivo; in short: as §2

Chain of Cytochrome P450 3A4 (P08684 whole entry): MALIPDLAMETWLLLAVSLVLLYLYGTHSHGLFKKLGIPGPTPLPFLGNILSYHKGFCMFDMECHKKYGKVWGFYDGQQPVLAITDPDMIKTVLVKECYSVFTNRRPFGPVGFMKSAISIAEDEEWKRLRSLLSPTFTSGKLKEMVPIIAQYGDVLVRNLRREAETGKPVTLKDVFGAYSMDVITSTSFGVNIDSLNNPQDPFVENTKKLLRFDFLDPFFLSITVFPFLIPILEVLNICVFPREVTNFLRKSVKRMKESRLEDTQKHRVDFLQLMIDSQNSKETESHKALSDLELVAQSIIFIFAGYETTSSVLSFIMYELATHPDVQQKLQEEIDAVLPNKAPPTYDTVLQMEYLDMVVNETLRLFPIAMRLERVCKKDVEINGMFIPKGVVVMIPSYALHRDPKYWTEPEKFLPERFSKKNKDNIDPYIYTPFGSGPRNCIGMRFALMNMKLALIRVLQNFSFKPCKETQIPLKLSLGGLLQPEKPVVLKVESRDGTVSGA
Chain of Poly [ADP-ribose] polymerase 1 (Homo sapiens) (P09874 whole entry): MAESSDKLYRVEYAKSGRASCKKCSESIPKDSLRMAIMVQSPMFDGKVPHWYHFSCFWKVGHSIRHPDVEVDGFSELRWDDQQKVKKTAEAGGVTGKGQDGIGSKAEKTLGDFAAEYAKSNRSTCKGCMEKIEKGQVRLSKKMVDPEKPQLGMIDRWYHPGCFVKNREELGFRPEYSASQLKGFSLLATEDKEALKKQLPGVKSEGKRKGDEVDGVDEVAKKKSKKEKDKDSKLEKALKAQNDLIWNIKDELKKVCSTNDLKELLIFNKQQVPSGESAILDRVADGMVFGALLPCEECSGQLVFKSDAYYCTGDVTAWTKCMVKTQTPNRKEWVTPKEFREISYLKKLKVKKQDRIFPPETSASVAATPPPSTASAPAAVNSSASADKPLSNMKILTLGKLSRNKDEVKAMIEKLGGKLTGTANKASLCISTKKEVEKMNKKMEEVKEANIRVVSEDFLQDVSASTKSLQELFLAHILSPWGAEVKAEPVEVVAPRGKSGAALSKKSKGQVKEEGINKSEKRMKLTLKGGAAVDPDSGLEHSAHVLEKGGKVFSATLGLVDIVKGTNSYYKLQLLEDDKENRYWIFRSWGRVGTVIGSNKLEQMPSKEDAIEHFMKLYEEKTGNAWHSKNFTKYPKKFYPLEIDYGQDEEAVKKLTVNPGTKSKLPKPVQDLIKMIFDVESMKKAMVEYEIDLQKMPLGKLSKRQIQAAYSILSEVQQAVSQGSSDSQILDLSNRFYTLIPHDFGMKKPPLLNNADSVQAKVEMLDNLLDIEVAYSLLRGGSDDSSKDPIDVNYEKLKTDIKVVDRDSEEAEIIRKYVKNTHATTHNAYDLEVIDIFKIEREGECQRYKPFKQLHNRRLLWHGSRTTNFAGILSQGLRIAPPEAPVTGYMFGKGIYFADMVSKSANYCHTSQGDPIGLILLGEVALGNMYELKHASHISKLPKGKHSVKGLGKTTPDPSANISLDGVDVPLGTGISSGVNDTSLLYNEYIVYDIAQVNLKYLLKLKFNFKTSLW

CS(=O)(=O)c1ccc(-c2nnc(/C=C/c3nnc(-c4ccc(C#N)cc4)o3)n2-c2ccccc2Cl)nc1
half-life [1]: 2.89 h | Cmax [2]: 434 ng/mL | bioavailability [3]: 122% | F (Mus musculus [4]): 152% | inhibition [5]: inactive | Vd [6]: 2.7 L/kg | AUC(0-t) [7]: 1420 ng·h/mL | MRT inf [8]: 4.8 h | AUC(0-t) [9]: 11200 ng·h/mL | bioavailability [10]: 133% | MRT inf [11]: 5.1 h | AUC(0-inf) [12]: 11200 ng·h/mL | AUC(0-inf) [13]: 2300 ng·h/mL | MRT inf [14]: 5.1 h | Tmax [15]: 0.5 h | half-life [16]: 3.46 h | AUC(0-inf) [17]: 8270 ng·h/mL | half-life [18]: 2.6 h | bioavailability [19]: 59% | Cmax [20]: 2360 ng/mL | AUC(0-inf) [21]: 1680 ng·h/mL | MRT inf [22]: 4.1 h | AUC(0-t) [23]: 14100 ng·h/mL | AUC(0-inf) [24]: 14100 ng·h/mL | Cmax [25]: 462 ng/mL | Cmax [26]: 967 ng/mL | Tmax [27]: 0.5 h | bioavailability [28]: 116% | IC50 (Cytochrome P450 3A4): > 25 µM | Cmax [29]: 2660 ng/mL | clearance [30]: 10 mL/min/kg | half-life [31]: 2.63 h | Tmax [32]: 0.25 h | clearance [33]: 7.17 mL/min/kg | half-life [34]: 2.73 h | Cmax [35]: 871 ng/mL | bioavailability [36]: 72.7% | Tmax [37]: 0.25 h | Vd [38]: 2.2 L/kg | AUC(0-t) [39]: 6740 ng·h/mL | bioavailability [40]: 99% | Tmax [41]: 0.5 h | MRT inf [42]: 4.6 h | AUC(0-inf) [43]: 6750 ng·h/mL | F (Mus musculus [44]): 157% | AUC(0-t) [45]: 1850 ng·h/mL | Tmax [46]: 2 h | AUC(0-t) [47]: 8250 ng·h/mL | MRT inf [48]: 4.8 h
